Source: PubChem
HTRA1 inhibitor: inhibitors of human serine peptidase HTRA1 | recombinant HTRA1, FP-rhodamine activity-based probe, fluorescence polarization | 0.5% of 340,000 active | inhibition, % at 5.96 µM | Q92743; in the data active = inhibition above about 36%;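 also: 0% = enzyme with DMSO and 100% = wells lacking enzyme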
PRMT1 inh: inhibitors of human PRMT1; 1.3% of 370,000 active; inhibition, % at 2.79 µM; recombinant PRMT1, activity-based probe fluorescence polarization; Q99873;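 active = inhibition above about 21% made by adding two undisclosed values, limit read from the data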
Target sequence (Q99873 whole entry, looked up): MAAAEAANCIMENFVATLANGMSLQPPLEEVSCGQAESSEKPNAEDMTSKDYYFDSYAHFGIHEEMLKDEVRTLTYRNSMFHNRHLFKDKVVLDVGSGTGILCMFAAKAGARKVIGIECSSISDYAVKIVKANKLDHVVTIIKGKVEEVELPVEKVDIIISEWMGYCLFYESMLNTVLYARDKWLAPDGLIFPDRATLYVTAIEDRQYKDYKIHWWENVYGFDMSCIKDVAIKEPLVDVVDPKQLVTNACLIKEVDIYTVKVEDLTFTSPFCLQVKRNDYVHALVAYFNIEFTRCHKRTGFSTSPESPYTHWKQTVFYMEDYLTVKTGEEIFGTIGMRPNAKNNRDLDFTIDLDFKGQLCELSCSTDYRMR
mABHD4 FP: ABHD4 (mouse) inhibition, primary FP screen; Q8VD66; purified mABHD4, FP-Rh probe fluorescence polarization; inhibition, % at 8.92 µM; 0.54% of 370,000 active; AID 720543;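 active = inhibition exceeding the mean over every tested compound plus 3 SD, cut at about 30% in these data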;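 also: 0% = plate median of compound wells and 100% = S159A mutant with DMSO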
Target sequence (Q8VD66 whole entry, looked up): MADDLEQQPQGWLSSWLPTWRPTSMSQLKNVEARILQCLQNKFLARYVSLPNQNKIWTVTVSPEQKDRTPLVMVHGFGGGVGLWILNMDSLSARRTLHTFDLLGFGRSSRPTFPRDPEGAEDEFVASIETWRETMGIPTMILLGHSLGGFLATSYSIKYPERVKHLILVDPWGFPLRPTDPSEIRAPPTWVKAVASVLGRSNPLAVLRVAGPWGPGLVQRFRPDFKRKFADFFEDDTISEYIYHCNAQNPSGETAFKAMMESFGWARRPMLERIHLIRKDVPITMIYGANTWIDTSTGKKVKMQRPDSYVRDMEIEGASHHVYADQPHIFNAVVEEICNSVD
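Test system: mouse ABHD4 enzyme, wild type. Reagent: FP-Rh fluorescent activity-based probe, added after compound pre-incubation. Timing: pre-incubation 45 min, probe exposure 60 min, at 25 °C. Technique: FP readout, ex 525 nm / em 598 nm. Benchmarks: high control S159A mutant with DMSO, low control median of compound wells.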
TCR-CD3 inh: human TCR-CD3 binding inhibition | TAMRA-labeled TCR probe fluorescence, biochemical | inhibition, % at 9.4 µM | 0.37% of 360,000 active | AID 651800; in the data active = inhibition above about 19%;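 also: recombinant mutant TCR 2C K166C tagged with TAMRA read by polarization; 0% = receptor in buffer alone and 100% = receptor with positive control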
SIAE inh: blocks human sialic acid acetylesterase. Q9HAT2. SIAE FP-Rh probe binding, fluorescence polarization. 0.69% of 370,000 active. inhibition, % at 9.66 µM;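 active = inhibition above a cutoff: mean of compounds within the control limits plus 3 SD of those, cut at about 17% in these data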;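 also: 0% = plate median of compound wells and 100% = probe without SIAE protein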
SIAE confirm: confirmation of human SIAE inhibitors. shares compounds with SIAE inh. SIAE FP-Rh activity-based probe, fluorescence polarization. inhibition, % at 9.66 µM. 13% of 2,300 active;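 active = mean inhibition of the replicates above the hit cutoff set in the primary screen, cut at about 17% in these data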;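 also: 0% = SIAE with DMSO and probe and 100% = probe without SIAE; inhibitors lower polarization as more probe stays unbound to SIAE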
An asterisk follows results filed as active; . = not tested or not shown. This is a sample that favours compounds with a hit; in the whole collection about 2.5% have one here.

SMILES | HTRA1 inhibitor | PRMT1 inh | mABHD4 FP | TCR-CD3 inh | SIAE inh | SIAE confirm
CCOC(=O)CC(=O)CSc1nc(-c2cccnc2)cc(C)c1C#N | -1.9 | 5.1 | 7.4 | -0.1 | -5.5 | .
C#CCNC(=O)C[C@H]1C(=O)N(Cc2ccc(OC)cc2)C2=CCCCC[C@@]21C(=O)OC | . | -3.9 | 2.4 | . | -5.2 | .
CC(C)(C)N1Cc2nnn(Cc3ccccc3)c2-c2cc(N3CCCCC3)ccc2S1(=O)=O | . | 1.5 | 16.3 | . | 3.1 | .
Cc1[nH]c2ccccc2c1/C=N/Nc1nc(Nc2ccccc2)nc(N2CCOCC2)n1 | -3.4 | -0.9 | 12.1 | 7.3 | 31.8* | 16.7
CCCCCCCCN1C(=O)[C@@H](CC(=O)NCCCN2CCCC2=O)C[C@@]2(C(=O)OC)C1=C[C@H](C1CCCC1)O[C@@H]2C | . | -2.8 | -4.6 | -1.6 | -0.2 | .
c1csc(C2=Nn3c(nnc3-c3ccncc3)SC2)c1 | 2.7 | -5.0 | 2.3 | -9.5 | 18.8* | -0.8
Cc1cccc[n+]1C1C(c2ccc([N+](=O)[O-])cc2)C(C#N)=C(C(=C=[N-])C#N)NC1(O)C1CC1 (centres undefined) | 13.8 | 6.2 | 9.7 | -12.5 | 40.1* | -0.3
O=[N+]([O-])c1cc(Br)cc(/C=N/n2cnnc2)c1O | 7.0 | 7.4 | 8.2 | -1.1 | 2.4 | .
O=[N+]([O-])c1ccc(O)c(-c2nc(-c3ccccc3)c(-c3cccs3)[nH]2)c1 | 2.5 | -2.5 | -0.3 | 3.7 | 17.1* | 6.6
COc1ccc(/C=C2\CC3(OC(=O)c4ccco4)CCCN2C3)cc1 (centres undefined) | . | -0.1 | 2.0 | . | 2.5 | .
C(#Cc1ccccc1)C[N+]1(CC#Cc2ccccc2)CCCC1 | 3.3 | -2.1 | -5.8 | 6.1 | -2.3 | .
C/C(=N\NC(=O)CCc1c[nH]c2ccccc12)c1ccc([N+](=O)[O-])cc1 | -3.8 | 0.4 | 2.3 | -3.2 | 17.8* | 3.7
Cc1c(N/N=C(\C#N)C(=O)c2ccc(Cl)cc2)c(=O)n(-c2ccccc2)n1C | 1.0 | -3.5 | 8.2 | -4.1 | 18.2* | 4.1
CC(C)c1c(C#N)c(N)nc(SCC(=O)c2cc3ccccc3oc2=O)c1C#N | -4.9 | -0.1 | -3.9 | 3.0 | -3.4 | .
CC(C)N(C(=O)Cn1c(=O)oc2ccccc21)c1ccccc1 | 2.2 | -3.3 | -2.6 | 12.1 | 21.7* | -1.5
Cn1c2ccccc2c2cc(/C=N/NC(=O)c3ccc(O)cc3O)ccc21 | -19.4 | . | . | . | . | .
CCOC(=O)N1CCN(S(=O)(=O)c2ccc(C)c(C(=O)NC3CCCCC3)c2)CC1 | 10.3 | -2.1 | 4.5 | 4.2 | 19.4* | -5.6
CCOc1ccc(-n2c(C)cc(/C=N/NC(=O)C(N)=O)c2C)cc1 | 4.9 | 3.2 | 5.0 | 5.3 | 19.6* | -0.8
COc1cc(OC)c(NC(=O)N2CCOCC2)cc1Cl | 3.1 | -4.2 | 0.1 | -4.5 | 25.2* | 2.4
CC(C)CC(O)(CC(C)C)c1cn(C(=O)N(c2ccccc2)c2ccccc2)nn1 | . | -0.1 | 0.6 | . | 0.9 | .
CC(=O)C1=C(C)N(CC(C)C)C(=S)NC1c1ccc(Br)cc1 (centres undefined) | . | 8.0 | -0.2 | 0.9 | 0.7 | .
COC(=O)[C@H](C(C)C)N(CCCc1cn(Cc2ccccc2)nn1)S(=O)(=O)c1ccccc1Br | . | 1.6 | -1.3 | . | 4.1 | .
O=C(c1ccccc1F)N1CCN(c2ccccc2)CC1 | -1.7 | 0.4 | -7.0 | 2.2 | 17.2* | 0.3
O=C(OC12CCCN(C1)/C(=C/c1ccc(Cl)cc1)C2)C1CCCCC1 (centres undefined) | . | -0.4 | 0.3 | . | 17.8* | 0.3
CC(C)(C)OC(=O)C1[C@H](O)C=CC[C@H]1S(=O)c1ccccc1 (some centres undefined) | . | 16.3 | 6.4 | . | 1.3 | .
SMILES | HTRA1 inhibitor | PRMT1 inh | mABHD4 FP | TCR-CD3 inh | SIAE inh | SIAE confirm
Oc1ccc(N=Nc2ccc(Br)cc2)c(O)c1 | 11.1 | -2.4 | -0.7 | 4.4 | -3.3 | .
CCCCOCCCNc1ncnc2c1[nH]c1ccccc12 | -3.0 | -4.2 | 1.9 | -6.4 | 17.6* | 4.1
COc1ccc(NC(=O)Nc2cccs2)cn1 | -0.8 | 6.5 | 10.1 | 0.2 | 17.9* | 4.9
CC(=O)Nc1ccc(OCC(O)Cn2c(C)nc3ccccc32)cc1 (centres undefined) | 3.0 | -1.6 | -2.0 | 3.5 | 18.6* | -5.3
O=C1/C(=C\c2ccco2)SC(=S)N1c1ccc(O)cc1 | -1.3 | 14.0 | 12.6 | -4.8 | 8.0 | .
CCC(C)CNC(=O)c1cn(C(C)c2ccccc2)nn1 (centres undefined) | . | -0.2 | -1.8 | . | 4.5 | .
C=CCN(C(=O)[C@@H](C)[C@@H](O)c1ccc(C(C)=O)cc1)c1ccccc1 | . | -0.6 | 2.7 | . | 3.9 | .
O=C(O)[C@@H]1CCCN1C(=O)c1ccccc1N1C(=O)[C@@H]2Cc3c([nH]c4ccccc34)C(c3cccc(Cl)c3)N2C1=O (some centres undefined) | -13.3 | 4.9 | -24.1 | 14.9 | 43.9* | -11.2
Cc1ccccc1Cn1cc(CN2[C@@H](CC(C)C)COc3cccc(F)c3S2(=O)=O)nn1 | . | -0.7 | -6.5 | . | -3.5 | .
Cc1cc(C)nc(SCC(=O)Nc2ncc3c(n2)CCCC3=O)n1 | 9.6 | -0.6 | 5.0 | 2.3 | 47.2* | -4.9
Cc1ccc(C(=O)O)cc1[N+](=O)[O-] | -1.3 | 0.9 | -3.5 | 15.4 | -4.7 | .
COc1ccc(N2CCN(C(=O)CN(c3ccccc3)S(C)(=O)=O)CC2)cc1 | 4.7 | 2.1 | 2.9 | -5.2 | 19.9* | 3.5
CCc1ccc(NC(=O)NNC(=O)c2cc3ccccc3cc2O)cc1 | 15.9 | -3.0 | 6.0 | 18.0 | 1.9 | .
CCN1C[C@@H]2[C@@H]3C(=O)N(C)C(=O)[C@@H]3[C@](Cc3ccccc3)(C1=O)N2C(=O)c1ccc(C(C)(C)C)cc1 | -2.3 | 1.5 | 0.5 | 5.1 | 21.1* | 0.5
O=C(Nc1ccccc1)Nc1nc2ncccn2c1-c1ccc(F)c(F)c1 | . | 3.9 | -4.5 | . | 3.2 | .
COC(=O)[C@]12C[C@H](CC(=O)N3CCN(C(=O)c4ccco4)CC3)C(=O)N(CCc3ccc(OC)c(OC)c3)C1=C[C@H](COCc1ccccc1)O[C@@H]2C | . | -3.9 | -10.9 | . | 16.6 | .
CCOc1cc(/C=N/Nc2nc3ccccc3[nH]2)cc(Br)c1OCC(=O)N(C)C | 5.7 | 1.0 | 28.2 | -2.7 | 23.8* | 20.8*
O=C(Nc1ccc(Br)cc1Br)Nc1cccc2[nH]c([C@@H]3O[C@H](CO)[C@@H](O)[C@H](O)[C@H]3O)nc12 | . | 1.5 | 0.8 | 8.8 | 19.3* | 2.5
C=CCNC(=O)c1onc(CSc2ccc(OC)cc2)c1C(=O)O | 5.2 | -1.5 | 2.9 | 6.0 | 21.8* | -3.7
Cc1ccc(CNC(=O)O[C@H]2CC[C@@]34CCCN3C(=O)CCC[C@H]4[C@H]2C)cc1 | . | -3.8 | -1.4 | . | 6.8 | .
COc1cc(-n2c(C)nc3cc(C(=O)N4CC(C)CC(C)C4)ccc32)cc(OC)c1OC (centres undefined) | . | -4.8 | -9.3 | . | -0.5 | .
CN1C(=O)c2cc(NC(=O)Nc3ccccc3)ccc2OC[C@H]2O[C@@H](CC(=O)NCc3ccc(-c4ccccc4)cc3)CC[C@@H]21 | . | 4.4 | -21.6 | . | -13.0 | .
CC(CCc1ccccc1)NC(=O)CSc1ccccc1 (centres undefined) | 0.4 | 1.6 | -1.0 | 3.2 | -2.9 | .
CCOC(=O)Cn1cc(CN2C(C(=O)OC)CN(Cc3ccc(OC)cc3)CCS2(=O)=O)nn1 (centres undefined) | . | -5.9 | 2.1 | . | 7.0 | .
CCN(CC)CCn1c(=N)n(CCO)c2ccccc21 | -2.7 | 1.8 | 2.3 | -0.6 | 21.3* | -7.2
